Laboratory results published in ChEMBL document CHEMBL2401716, “Design and stereoselective synthesis of novel isosteviol-fused pyrazolines and pyrazoles as potential anticancer agents” (Eur J Med Chem, 2013).

Legend:
Format in all cases: functional, cell-based
HeLa = test: Antiproliferative activity against human HeLa cells after 48 hrs by MTT assay
Method in brief: (§1)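 Cells seeded in 96-well plates and exposed to compounds for 48 h at 37 °C, 5% CO2. MTT (0.5 mg/mL) then added for 4 h. Supernatant removed, formazan dissolved in DMSO, and OD read at 570 nm. Cisplatin served as positive control.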

A549 = test: Antiproliferative activity against human A549 cells after 48 hrs by MTT assay; details: A549, 48 h; method in brief: as §1
SGC-7901 = test: Antiproliferative activity against human SGC7901 cells after 48 hrs by MTT assay; details: SGC-7901, 48 h; method in brief: as §1
Raji = test: Antiproliferative activity against human Raji cells after 48 hrs by MTT assay
Method in brief: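 Human B-lymphoma Raji line kept in RPMI-1640 with 10% FBS and 100 U/mL penicillin at 37 °C, 5% CO2, humidified. Cells were plated in 96 wells and treated with compounds for 48 h. MTT (0.5 mg/mL) was added for 4 h, then formazan was taken up in DMSO after supernatant removal and read at 570 nm. Cisplatin served as positive control.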

SMILES	IC50 (HeLa)	IC50 (A549)	IC50 (SGC-7901)	IC50 (Raji)
CCOC(=O)[C@]1(C)CCC[C@@]2(C)[C@@H]3CC[C@@]4(C)C[C@]3(CC[C@@H]21)c1cnn(-c2cc(C)ccc2C)c14	34.3 µM	17.1 µM	33 µM	7.94 µM
CCOC(=O)[C@]1(C)CCC[C@@]2(C)[C@@H]3CC[C@@]4(C)C[C@]3(CC[C@@H]21)c1cnn(-c2ccccc2)c14	42.5 µM	25.4 µM	17.6 µM	11.4 µM
CCOC(=O)[C@]1(C)CCC[C@@]2(C)[C@@H]3CC[C@@]4(C)C[C@]3(CC[C@@H]21)[C@@H]1CN(c2ccc(F)cc2F)N=C14	> 50 µM	> 50 µM	> 50 µM	13.5 µM
CCOC(=O)[C@]1(C)CCC[C@@]2(C)[C@@H]3CC[C@@]4(C)C[C@]3(CC[C@@H]21)c1cnn(-c2cccc([N+](=O)[O-])c2)c14	> 50 µM	> 50 µM	> 50 µM	7.4 µM
CCOC(=O)[C@]1(C)CCC[C@@]2(C)[C@@H]3CC[C@@]4(C)C[C@]3(CC[C@@H]21)[C@@H]1CN(c2cc(Cl)ccc2Cl)N=C14	> 50 µM	> 50 µM	> 50 µM	25.6 µM
CCOC(=O)[C@]1(C)CCC[C@@]2(C)[C@@H]3CC[C@@]4(C)C[C@]3(CC[C@@H]21)c1cnn(-c2ccc(Cl)c(Cl)c2)c14	> 50 µM	> 50 µM	> 50 µM	17.1 µM
CCOC(=O)[C@]1(C)CCC[C@@]2(C)[C@@H]3CC[C@@]4(C)C[C@]3(CC[C@@H]21)c1cnn(-c2ccccc2Br)c14	41.1 µM	17.4 µM	30.3 µM	11.3 µM
CCOC(=O)[C@]1(C)CCC[C@@]2(C)[C@@H]3CC[C@@]4(C)C[C@]3(CC[C@@H]21)[C@@H]1CN(c2cccc(Br)c2)N=C14	> 50 µM	> 50 µM	> 50 µM	25.1 µM
CCOC(=O)[C@]1(C)CCC[C@@]2(C)[C@@H]3CC[C@@]4(C)C[C@]3(CC[C@@H]21)[C@@H]1CN(c2ccc(F)cc2)N=C14	> 50 µM	> 50 µM	> 50 µM	4.51 µM
CCOC(=O)[C@]1(C)CCC[C@@]2(C)[C@@H]3CC[C@@]4(C)C[C@]3(CC[C@@H]21)c1cnn(-c2ccc(Cl)cc2)c14	> 50 µM	35.3 µM	8.44 µM	13.8 µM
CCOC(=O)[C@]1(C)CCC[C@@]2(C)[C@@H]3CC[C@@]4(C)C[C@]3(CC[C@@H]21)c1cnn(-c2ccc(C)c(C)c2)c14	38.2 µM	15.8 µM	38.1 µM	6.5 µM
CCOC(=O)[C@]1(C)CCC[C@@]2(C)[C@@H]3CC[C@@]4(C)C[C@]3(CC[C@@H]21)[C@@H]1CN(c2c(C)cccc2C)N=C14	28.8 µM	17.6 µM	16.6 µM	5.63 µM
CCOC(=O)[C@]1(C)CCC[C@@]2(C)[C@@H]3CC[C@@]4(C)C[C@]3(CC[C@@H]21)c1cnn(-c2cccc(F)c2)c14	> 50 µM	19.2 µM	35.8 µM	3.4 µM
CCOC(=O)[C@]1(C)CCC[C@@]2(C)[C@@H]3CC[C@@]4(C)C[C@]3(CC[C@@H]21)[C@@H]1CN(c2ccc(Cl)cc2Cl)N=C14	> 50 µM	> 50 µM	> 50 µM	22.9 µM
CCOC(=O)[C@]1(C)CCC[C@@]2(C)[C@@H]3CC[C@@]4(C)C[C@]3(CC[C@@H]21)c1cnn(-c2cccc(C)c2C)c14	37.5 µM	18.2 µM	19.3 µM	3.26 µM
CCOC(=O)[C@]1(C)CCC[C@@]2(C)[C@@H]3CC[C@@]4(C)C[C@]3(CC[C@@H]21)[C@@H]1CN(c2c(Cl)cccc2Cl)N=C14	> 50 µM	11.6 µM	> 50 µM	> 50 µM
CCOC(=O)[C@]1(C)CCC[C@@]2(C)[C@@H]3CC[C@@]4(C)C[C@]3(CC[C@@H]21)c1cnn(-c2cccc(Br)c2)c14	> 50 µM	26.5 µM	34.9 µM	3.27 µM
CCOC(=O)[C@]1(C)CCC[C@@]2(C)[C@@H]3CC[C@@]4(C)C[C@]3(CC[C@@H]21)c1cnn(-c2ccc(Cl)cc2Cl)c14	13.5 µM	3.18 µM	2.71 µM	1.09 µM
CCOC(=O)[C@]1(C)CCC[C@@]2(C)[C@@H]3CC[C@@]4(C)C[C@]3(CC[C@@H]21)[C@@H]1CN(c2ccc(C)c(C)c2)N=C14	> 50 µM	> 50 µM	32.5 µM	8.36 µM
CCOC(=O)[C@]1(C)CCC[C@@]2(C)[C@@H]3CC[C@@]4(C)C[C@]3(CC[C@@H]21)[C@@H]1CN(c2ccc(OC)cc2)N=C14	31.2 µM	17.8 µM	34 µM	12.2 µM

SMILES	IC50 (HeLa)	IC50 (A549)	IC50 (SGC-7901)	IC50 (Raji)
CCOC(=O)[C@]1(C)CCC[C@@]2(C)[C@@H]3CC[C@@]4(C)C[C@]3(CC[C@@H]21)c1cnn(-c2cc(C)cc(C)c2)c14	> 50 µM	> 50 µM	> 50 µM	12.5 µM
CCOC(=O)[C@]1(C)CCC[C@@]2(C)[C@@H]3CC[C@@]4(C)C[C@]3(CC[C@@H]21)[C@@H]1CN(c2ccccc2)N=C14	> 50 µM	28.3 µM	> 50 µM	14 µM
CCOC(=O)[C@]1(C)CCC[C@@]2(C)[C@@H]3CC[C@@]4(C)C[C@]3(CC[C@@H]21)c1cnn(-c2cc(F)ccc2F)c14	> 50 µM	> 50 µM	> 50 µM	7.11 µM
CCOC(=O)[C@]1(C)CCC[C@@]2(C)[C@@H]3CC[C@@]4(C)C[C@]3(CC[C@@H]21)[C@@H]1CN(c2cc(F)ccc2F)N=C14	> 50 µM	20.2 µM	> 50 µM	27.4 µM
CCOC(=O)[C@]1(C)CCC[C@@]2(C)[C@@H]3CC[C@@]4(C)C[C@]3(CC[C@@H]21)[C@@H]1CN(c2ccccc2C)N=C14	> 50 µM	> 50 µM	> 50 µM	19.9 µM
CCOC(=O)[C@]1(C)CCC[C@@]2(C)[C@@H]3CC[C@@]4(C)C[C@]3(CC[C@@H]21)c1cnn(-c2cccc(C)c2)c14	> 50 µM	12.4 µM	13.6 µM	4.84 µM
CCOC(=O)[C@]1(C)CCC[C@@]2(C)[C@@H]3CC[C@@]4(C)C[C@]3(CC[C@@H]21)[C@@H]1CN(c2cc(C)ccc2C)N=C14	30.3 µM	> 50 µM	22.5 µM	12.6 µM
CCOC(=O)[C@]1(C)CCC[C@@]2(C)[C@@H]3CC[C@@]4(C)C[C@]3(CC[C@@H]21)[C@@H]1CN(c2cccc(C)c2)N=C14	> 50 µM	> 50 µM	> 50 µM	> 50 µM
CCOC(=O)[C@]1(C)CCC[C@@]2(C)[C@@H]3CC[C@@]4(C)C[C@]3(CC[C@@H]21)[C@@H]1CN(c2cccc(F)c2)N=C14	> 50 µM	> 50 µM	> 50 µM	29.1 µM
CCOC(=O)[C@]1(C)CCC[C@@]2(C)[C@@H]3CC[C@@]4(C)C[C@]3(CC[C@@H]21)c1cnn(-c2ccccc2[N+](=O)[O-])c14	> 50 µM	42.3 µM	15.6 µM	14.3 µM
CCOC(=O)[C@]1(C)CCC[C@@]2(C)[C@@H]3CC[C@@]4(C)C[C@]3(CC[C@@H]21)[C@@H]1CN(c2ccc(Cl)cc2)N=C14	> 50 µM	> 50 µM	> 50 µM	> 50 µM
CCOC(=O)[C@]1(C)CCC[C@@]2(C)[C@@H]3CC[C@@]4(C)C[C@]3(CC[C@@H]21)c1cnn(-c2ccc(C)cc2)c14	> 50 µM	18.8 µM	34.9 µM	8.61 µM
CCOC(=O)[C@]1(C)CCC[C@@]2(C)[C@@H]3CC[C@@]4(C)C[C@]3(CC[C@@H]21)c1cnn(-c2ccc([N+](=O)[O-])cc2)c14	> 50 µM	> 50 µM	> 50 µM	10.2 µM
CCOC(=O)[C@]1(C)CCC[C@@]2(C)[C@@H]3CC[C@@]4(C)C[C@]3(CC[C@@H]21)[C@@H]1CN(c2cccc(C(F)(F)F)c2)N=C14	> 50 µM	> 50 µM	> 50 µM	7.21 µM
CCOC(=O)[C@]1(C)CCC[C@@]2(C)[C@@H]3CC[C@@]4(C)C[C@]3(CC[C@@H]21)c1cnn(-c2cc(Cl)ccc2Cl)c14	> 50 µM	> 50 µM	> 50 µM	11.7 µM
CCOC(=O)[C@]1(C)CCC[C@@]2(C)[C@@H]3CC[C@@]4(C)C[C@]3(CC[C@@H]21)[C@@H]1CN(c2cccc(C)c2C)N=C14	> 50 µM	> 50 µM	31.9 µM	8.82 µM
CCOC(=O)[C@]1(C)CCC[C@@]2(C)[C@@H]3CC[C@@]4(C)C[C@]3(CC[C@@H]21)c1cnn(-c2cccc(Cl)c2Cl)c14	> 50 µM	> 50 µM	> 50 µM	5.13 µM
CCOC(=O)[C@]1(C)CCC[C@@]2(C)[C@@H]3CC[C@@]4(C)C[C@]3(CC[C@@H]21)[C@@H]1CN(c2ccc(Br)cc2)N=C14	> 50 µM	> 50 µM	> 50 µM	> 50 µM
CCOC(=O)[C@]1(C)CCC[C@@]2(C)[C@@H]3CC[C@@]4(C)C[C@]3(CC[C@@H]21)c1cnn(-c2ccc(F)cc2F)c14	> 50 µM	20.1 µM	28.4 µM	9.96 µM
